# NR3A LBD binder = binders of NR3A ligand-binding domain, primary screen, biophysical, differential scanning fluorimetry, uHTS. NR3A LBD differential scanning fluorimetry, Tm shift; 0% = protein alone, 100% = glycine-bound protein. 340,000 tested, 2.5% active. AID 1259313, 2017. Glutamate receptor ionotropic, NMDA 3A (GRIN3A) ligand-binding domain. Tm shift relative to glycine control, % at 25 µM;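 active = melting temperature shift of at least 10% of the positive control shift, at one fixed dose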
# T cell HTS = modulators of CD8 T cell-vesicle binding, primary screen, mouse 2C CD8+ T cells, flow cytometry | 2C CD8+ T cell-vesicle binding; active compounds read low | response (vesicle binding), % at 7 µM | 330,000 tested, 0.068% active;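 active = response, share of CD8 T cells binding vesicles, and their 90th percentile fluorescence all below set limits, cut at about 80% in these data, passing the limit was not always enough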;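 also: values below 100% mean blocked vesicle binding to the CD8+ T cells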
#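 Assay system – 2C mouse CD8+ T cells · Also added – QL9-loaded Drosophila micro-vesicles · Timing – Cell–vesicle co-incubation 1.5 h at 37 °C, staining 20 min on ice · Signal – flow cytometry of vesicle-bound cells · Measure – percent CD8+ FL2 mean versus row control · Controls – Peptide-free naked vesicles (low) and QL9 vesicles with 0.7% DMSO vehicle (high)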
# GASC-1 inh = inhibitors of GASC-1 histone demethylase, primary screen, biochemical, fluorescence, DELFIA europium | 330,000 tested, 0.069% active | GST-JMJD2C(1-420) H3K9me3 demethylation | inhibition, % at 2.35 µM;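 active = more than half of a compound's replicate wells show inhibition beyond 50%, single wells judged on their own value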;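 also: signal counts dimethyl H3K9 product captured on neutravidin plate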
# Target sequence (Q9H3R0 1-420 limits assumed): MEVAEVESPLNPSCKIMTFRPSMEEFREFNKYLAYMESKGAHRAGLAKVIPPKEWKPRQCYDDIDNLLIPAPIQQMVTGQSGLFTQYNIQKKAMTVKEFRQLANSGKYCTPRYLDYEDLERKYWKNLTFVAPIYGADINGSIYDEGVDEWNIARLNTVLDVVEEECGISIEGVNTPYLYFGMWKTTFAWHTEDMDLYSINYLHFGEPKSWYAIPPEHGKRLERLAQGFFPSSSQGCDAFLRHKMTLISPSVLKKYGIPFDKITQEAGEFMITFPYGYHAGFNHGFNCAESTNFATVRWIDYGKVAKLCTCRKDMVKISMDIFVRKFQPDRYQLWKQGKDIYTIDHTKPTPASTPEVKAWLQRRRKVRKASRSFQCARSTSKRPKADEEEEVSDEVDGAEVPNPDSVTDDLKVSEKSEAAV
# Rtt109 HAT inh = inhibitors of C. albicans Rtt109/Vps75 HAT, primary screen, biochemical, ThioGlo CoA-SH fluorescence, plate reader; Histone acetyltransferase RTT109 (Candida albicans (strain SC5314 / ATCC MYA-2876)), …; purified Rtt109/Vps75, 4 h; inhibition, % at 34.9 µM; 330,000 tested, 0.16% active; AID 540336, 2011;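 active = inhibition of at least 50% in every replicate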
# Hits are given with their value; . = inactive; ? = inconclusive; / = not tested or not shown. In the library only some 2.8% were active in any assay of this set; here they are far more common.
SMILES,NR3A LBD binder,T cell HTS,GASC-1 inh,Rtt109 HAT inh
COC(=O)c1ccccc1NC(=O)COC(=O)/C=C/c1cccs1,11,.,.,.
COc1ccc(S(=O)(=O)Nc2cc(C)ccc2OC)cc1C,12,.,.,.
CC(C)c1cccc(C(C)C)c1OC(=O)[C@H]1OC(C(C)(C)C)=C[C@@H]1c1ccccc1,15.7,.,.,.
O=C(COC(=O)CNC(=O)c1ccco1)Nc1ncc(Cl)cc1Cl,.,.,.,.
COc1cc(OC)c(OC)cc1C#N,.,.,.,.
COc1cc(N=Nc2ccc3ccccc3c2)ccc1O,.,.,.,.
O=C(Nc1cccc2ncccc12)c1cccc(F)c1,.,.,?,.
CC(=O)Nc1ccc(NC(=O)Nc2ccc(C)cc2C)cc1,.,.,.,.
O=C(Cc1ccc(Cl)cc1Cl)Nc1ccc(OC(F)F)c(Cl)c1,.,.,.,.
CN(C)Cc1c(C(=O)N/N=C/c2cccc(OCc3ccccc3)c2)nnn1-c1nonc1N,.,.,.,.
O=C(O)[C@@H]1CC(O)CN1C(=O)CCc1c[nH]c2ccccc12 (stereo not given in full),.,.,.,.
COCCN1C(=O)C(=O)/C(=C(/O)c2cccc(OC)c2)C1c1ccncc1 (stereo not given),.,.,.,.
COc1cc(/C=C/C(=O)Nc2ccc(S(=O)(=O)Nc3onc(C)c3C)cc2)cc(OC)c1OC,.,/,/,.
O=C1NCCCc2c1no[n+]2[O-],10.5,.,.,.
Cc1[nH]c2ccccc2c1N=Nc1c(C)n(C)n(-c2ccccc2)c1=O,.,.,.,.
COc1cc2c(cc1OC)C1(CCCC1)C(N)=C2C#N,10.8,.,.,.
Cc1[nH]c2ccccc2c1N=Nc1cc(C(=O)O)cc(C(=O)O)c1,.,.,.,.
O=C(Oc1cccc(NC(=O)c2ccco2)c1)c1cccc(S(=O)(=O)N2CCCC2)c1,.,.,51.7,.
O=C(CN1C(=O)NC2(CCCCCC2)C1=O)NCc1ccc(Cl)cc1,.,.,.,.
CCOC(=O)c1cc(-c2ccccc2)sc1NC(=O)COC(=O)c1ccc(Cl)c(S(N)(=O)=O)c1,11,.,.,.
O=C(Nc1ccc(Cl)c(Cl)c1)OCCNC(=O)c1cccc(Cl)c1,13.4,.,.,.
Cc1cc(OC(=O)c2c(C)cc(OC(=O)c3c(C)cc(O)cc3O)cc2O)cc(O)c1C(=O)O,.,.,.,.
O=S(=O)(Nc1nc2ccccc2nc1N1CCN(c2ccccc2F)CC1)c1ccc(Cl)cc1,21,.,.,/
CCOc1ccc(NC(=O)CN2C(=O)NC(C)(c3ccc4c(c3)OCCCO4)C2=O)cc1OCC (stereo not given),.,/,/,.
COc1ccc(OCCCC(=O)Nc2cccc([N+](=O)[O-])c2)cc1,16,.,.,.
SMILES,NR3A LBD binder,T cell HTS,GASC-1 inh,Rtt109 HAT inh
CCOC(=O)C1CCN(CC(O)COCc2ccccc2)CC1 (stereo not given),14.5,.,.,.
C/C(=N\NC(=O)c1ccc(O)cc1)c1cccc(NC(=O)c2ccccc2C)c1,.,.,.,.
CC(C)c1c(C(=O)N/N=C/c2ccncc2)nnn1-c1nonc1N,.,.,.,.
COc1ccc(-c2csc(NC(=O)c3ccccc3NS(=O)(=O)c3ccc(F)c(F)c3)n2)cc1,16,.,.,.
COc1cc(OC)c(N(C)S(=O)(=O)c2cccc(C(=O)OCC(=O)c3c[nH]c4ccccc34)c2)cc1Cl,26,.,.,.
Fc1ccccc1C1CC(c2ccco2)=Nc2ccccc2S1 (stereo not given),.,.,.,83
COC(=O)c1sc(NC(=O)c2cc(-c3ccccc3)nc3ccccc23)c(C#N)c1C,21,.,.,.
O=C(Nc1ccc(S(=O)(=O)N2CCCC2)cc1)c1cccc(OC(F)F)c1,19.2,.,.,.
O=C(COc1ccccc1Cl)Nc1nnc(S(=O)(=O)N2CCCC2)s1,.,.,.,.
CC(=O)Nc1ccc(NC(=O)/C=C/c2cccc(C(F)(F)F)c2)cc1,18,.,.,.
O=C(Nc1nc(-c2ccccc2)c(C(=O)c2ccccc2)s1)c1ccc(S(=O)(=O)N2CCCC2)cc1,14,.,.,.
O=C1CCN(CCc2ccccc2)CCN1[C@H](CSc1ccccc1)Cc1ccccc1,.,.,.,.

# Source: PubChem
